Reference: article PMC7986169 (Clinical Pharmacology in Drug Development, 2021)
Where “and” joins values, the source holds several entries; their conditions need not be identical. Equal values may be shown once. Read-outs that look alike come from different tables or passages of the source.

Columns and labels:
[1] = Population pharmacokinetic analysis; format: in vivo, human
Outline: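 Oral dosing at 0.5–15 mg twice daily in UC patients, excluding creatinine clearance <40 mL/min. Predose and postdose plasma samples were stored at about –20°C and assayed by a validated method (LOQ 0.100 ng/mL). One-compartment model with first-order absorption, with or without lag. Exponential IIV on CL/F and V/F; IOV on Ka. Separate proportional residual errors for >8 h and ≤8 h postdose. FOCE with interaction; nonparametric bootstrap, 1000 runs.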

[2] = cited from earlier work
[3] = cited from earlier work; remark: listed apart in the source
JAK1 = conditions: in vitro assays; cited from earlier work
[4] = final model, table: estimate (RSE%), text: estimate (95%CI bootstrap)
[5] = fraction of the reference category (male)

CL/F, typical estimate ([1]; base model): 25.0 L/h
IIV (%CV) for CL/F ([1]; base model): 25.2%
IOV (%CV) for Ka ([1]; base model): 192.4%
Ka ([1]; base model): 9.9 h⁻¹
V/F, typical estimate ([1]; base model): 111 L
CL/F, bootstrap median ([1]; bootstrap of final model): 26.3 L/h
IIV for CL/F, bootstrap ([1]; bootstrap of final model): 22.2%
Ka, bootstrap median ([1]; bootstrap of final model): 9.86 h⁻¹
Lag time, bootstrap median ([1]; bootstrap of final model): 0.236 (NA) h
V/F, bootstrap median ([1]; bootstrap of final model): 115.5 (NA) L
IOV for Ka, bootstrap ([1]; bootstrap of final model, IOV instead of IIV (footnote b)): 191.9%
Dose proportionality of exposure ([1]; dose range 0.5-15 mg twice daily): dose‐proportional increase
Lower CL/F, Asian compared with non-Asian patients ([1]; final model prediction): 6.8%
Lower CL/F, baseline creatinine clearance 60 mL/min compared to 108.7 mL/min ([1]; final model prediction): 19%
Lower CL/F, females compared with males ([1]; final model prediction): 13.2%
Lower V/F, female compared with male patients ([1]; final model prediction): 15.5%
Lower V/F, patient aged 80 years compared with 40 years ([1]; final model prediction): 7.7%
Lower V/F, patient weighing 53 kg relative to 72.0 kg ([1]; final model prediction, 10th percentile of weight): approximately 16.4%
Higher V/F, patient weighing 95 kg relative to 72.0 kg ([1]; final model prediction, 90th percentile of weight): ~17.6%
IIV (%CV) for CL/F ([1]; final model, table: IIV (RSE%)): 22% and 22.2% and 22.2 (7.7) %
IOV (%CV) for Ka ([1]; final model, table: IOV (RSE%)): 191.8% and 191.8 (7.0) %
Ka (first-order absorption rate constant), typical estimate [1, 4]: 9.9 (7.1) h^−1
Lag time [1, 4]: 0.236 (0.52) h
Covariate parameter estimate: Female on CL/F [1, 5]: 0.868
Covariate parameter estimate: Female on V/F [1, 5]: 0.845
Covariate parameter estimate: Asian on CL/F ([1]; fraction of the reference category (non-Asian)): 0.932
Vd/F ([1]; human, plasma, oral): 116 L
half-life ([1]; human, plasma, oral, Derived elimination half-life (t½), final model, patients with UC): 3.05 h
half-life ([1]; human, plasma, oral, Derived elimination t½, base model): ~3.05 h
Covariate parameter estimate: Age on V/F ([1]; power function exponent, normalized to 40.0 years): –0.116
Covariate parameter estimate: BCCL on CL/F ([1]; power function exponent, normalized to 108.7 mL/min): 0.354
SMILES: C[C@@H]1CCN(C(=O)CC#N)C[C@@H]1N(C)c1ncnc2[nH]ccc12 [tofacitinib]
CL/F (apparent oral clearance), typical estimate ([1]; final model, reference individual: non-Asian male, 72.0 kg, 40.0 years, baseline creatinine clearance 108.7 mL/min, table: estimate (RSE%), text: estimate (95%CI bootstrap)): 26.3 L/h and 26.3 (25.5–27.2) L/h and 26.3 (1.2) L/h
Covariate parameter estimate: Body weight on V/F ([1]; power function exponent, normalized to 72.0 kg): 0.585
Share of clearance due to renal elimination [2]: 30%
Mean terminal-phase half-life (t½) ([2]; healthy volunteers): approximately 3.2 h
Time of peak plasma concentration after oral administration ([2]; healthy volunteers): approximately 1 hour (h)
Share of clearance via hepatic metabolism ([2]; primarily via cytochrome P450 3A4): 70%
AUC higher than in healthy individuals ([3]; mild renal impairment): 37%
AUC higher than in healthy individuals ([3]; moderate renal impairment): 43%
AUC higher than in healthy individuals ([3]; severe renal impairment): 123%
Inhibitory potency for JAK1 (JAK1): potent inhibitor
